From ChEMBL document CHEMBL1143197, “Neural networks as valuable tools to differentiate between sesquiterpene lactones' inhibitory activity on serotonin release and on NF-kappaB” (J Med Chem, 2008)

Test system: Platelet
Assay: Inhibition of serotonin release in bovine platelets
Format: functional, cell-based
Settings: Bos taurus
Outline: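 Bovine platelets loaded with [14C]serotonin by incubating cattle venous blood, taken up by active transport. Platelet-rich plasma prepared at a standard platelet concentration by centrifugation and dilution, then preincubated with the sesquiterpene lactones. Adenosine diphosphate added to trigger aggregation and degranulation. Reaction stopped after 6 min with ice-cold acetylsalicylic acid. Released serotonin monitored and IC50 determined.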

For `C/C1=C\CC[C@@]2(C)O[C@@H]2[C@H]2OC(=O)[C@@H](C)[C@@H]2CC1` [11BETA,13-DIHYDRO-PARTHENOLIDE], the IC50 was over 400 µM.

`C=C1C(=O)O[C@@H]2C[C@@H](C)[C@@H]3C=CC(=O)[C@@]3(C)[C@@H](O)[C@H]12` [HELENALIN] gave an IC50 of 4.28 µM.

Work on `C=C1C(=O)O[C@@H]2/C=C(\CO)CC/C=C(\C)C[C@H](O)[C@@H]12` [SALONITENOLIDE] yielded an IC50 of 10.2 µM.

For `C=C1C(=O)O[C@H]2C[C@H](C)[C@@H]3C(OC(C)=O)CC(OC(C)=O)[C@@]3(C)[C@@H](O)[C@H]12` (some centres undefined) [INUCHINENOLIDE C], the IC50 was 33.5 µM.

For `C=C1C(=O)O[C@@H]2C[C@@]3(C)[C@H](O)CCC(=C)[C@@H]3C[C@H]12` [ASPERILIN], the IC50 was 57.6 µM.

In the case of `C=C1C(=O)O[C@@H]2/C=C(\C)CC[C@H]3O[C@]3(C)CC[C@@H]12` [1,10-EPOXYCOSTUNOLIDE], the IC50 is reported as 121 µM.

For `C=C1C(=O)O[C@H]2[C@H]1[C@@H](OC(=O)[C@](C)(O)CCl)CC(=C)[C@@H]1C[C@H](O)[C@](O)(CCl)[C@H]21` [CENTAUREPENSIN], the IC50 was 6.06 µM.

Compound `C=C1C(=O)O[C@@H]2C[C@@]3(C)C[C@@H](O)[C@H](O)C(=C)[C@@H]3C[C@H]12` [PULCHELLIN C] has an IC50 of over 416 µM.

Work on `C[C@@H]1C[C@@H]2OC(=O)[C@]3(C)[C@H]2[C@@H](OC3(C)O)[C@]2(C)C(=O)C=C[C@@H]12` (some centres undefined) [TENULIN] yielded an IC50 of 361 µM.

Compound `C=C1C[C@@H](O)[C@@H]2[C@H](OC(=O)[C@H]2C)[C@H]2[C@H](C)[C@@H](O)C[C@@H]12` has an IC50 of over 488 µM.

For `CC1=CC[C@@H](O)[C@]2(C)CC[C@@H]3[C@H](OC(=O)[C@H]3C)[C@@H]12`, the IC50 was over 200 µM.

For `C=C1C(=O)O[C@@H]2/C=C(\CO)CC/C=C(\CO)C[C@H](OC(=O)C(C)C)[C@@H]12` [ALATOLIDE], the IC50 was 5.77 µM.

`C=C1C(=O)O[C@H]2C[C@@H](C)[C@@H]3C=CC(=O)[C@@]3(C)[C@H](OC(C)=O)[C@H]12` [LINIFOLIN A] gave an IC50 of 11.4 µM.

In the case of `C=C1C(=O)O[C@@H]2C3O[C@]3(C)CC/C=C(\C)CC[C@@H]12` (some centres undefined), the IC50 is reported as 3.03 µM.

`C=C1C(=O)O[C@H]2[C@H]1[C@H](OC(=O)[C@@]1(C)O[C@H]1C)[C@@H](OC(C)=O)/C(C(=O)OC)=C\CC[C@@]1(C)O[C@H]21` [ENHYDRIN] showed an IC50 of 8.76 µM.

For `C=C1C(=O)O[C@@H]2[C@H]1CC[C@H](C)[C@]1(O)CCC(=O)[C@@]21C` [CORONOPILIN], the IC50 was 249 µM.

In the case of `C=C(C(=O)O[C@@H]1C[C@@]2(C)[C@H](O)CC=C(C)[C@@H]2[C@H]2OC(=O)C(=C)[C@@H]21)C(C)O` (some centres undefined), the IC50 is reported as 26.7 µM.

In the case of `C=C1C(=O)O[C@@H]2/C=C(\C)[C@@H]3O[C@@H]3/C=C(/C(=O)OC)[C@H](O)[C@@H](OC(=O)[C@]3(C)O[C@@H]3C)[C@@H]12` [MELAMPODIN A], the IC50 is reported as 4.68 µM.

`C=C1C(=O)O[C@@H]2C/C(C=O)=C/CC/C(C)=C/[C@@H](O)[C@H]12` [SCHKUHRIOLIDE] showed an IC50 of 278 µM.

Compound `C=C1C(=O)O[C@H]2/C=C(\C)[C@@H](OC(C)=O)C/C=C(\C)C[C@@H](OC(=O)C3(C)OC3C)[C@@H]12` (some centres undefined) [URSINIOLIDE A] has an IC50 of 1.78 µM.

With `C=C1[C@@H](O)C[C@@H]2[C@H](OC(=O)[C@H]2C)[C@H]2[C@H](C)C(=O)C[C@@H]12` the IC50 was over 454 µM.

Work on `C=C(C)C(=O)O[C@@H]1C[C@@H](OC(C)=O)C(=O)CC[C@]2(C)O[C@H]2[C@@H]2OC(=O)C(COC(C)=O)=C21` [GLAUCOLIDE A] yielded an IC50 of 20.9 µM.

`C=C1C(=O)O[C@@H]2[C@H]3O[C@]3(C)CCC[C@H](C)CC[C@@H]12` showed an IC50 of 40.6 µM.

With `C=C1C(=O)O[C@@H]2[C@H]3C(=C)[C@@H](O)C[C@H]3C(=C)C[C@H](OC(=O)[C@@]3(C)CO3)[C@@H]12` the IC50 was 6.32 µM.

With `C=C1C(=O)O[C@@H]2C[C@@]3(C)CCCC(=C)[C@@H]3C[C@H]12` [ISOALANTOLACTONE] the IC50 was over 516 µM.

With `C=C1C(=O)O[C@H]2/C=C(\C)[C@@H](OC(C)=O)C/C=C(\C)C[C@@H](OC(=O)C(C)(O)C(C)OC(C)=O)[C@@H]12` (some centres undefined) [URSINIOLIDE B] the IC50 was 5.3 µM.

Compound `C=C1C(=O)O[C@H]2C[C@H](C)[C@@H]3CC(=O)C(C)=C3C[C@H]12` [XERANTOLIDE] has an IC50 of 101 µM.

For `C=C1C(=O)O[C@@H]2C[C@@]3(C)CCCC(=C)[C@]3(O)C[C@H]12` [TELEKIN], the IC50 was over 564 µM.

`C=C1C(=O)O[C@H]2[C@H]1[C@H](OC(=O)C1(C)OC1C)C[C@@]1(C)[C@H](O)CC=C(C)[C@H]21` (some centres undefined) was tested, and the IC50 was 7.09 µM.

For `C=C1C(=O)O[C@H]2C[C@@H](C)[C@@H]3CCC(=O)[C@@]3(C)[C@H](O)[C@H]12`, the IC50 was 60.1 µM.

`C=C1C(=O)O[C@H]2[C@H]1CC[C@@](C)(O)[C@]13O[C@H]1[C@H]1O[C@@]1(C)[C@H]23` [ARTECANIN] showed an IC50 of over 135 µM.

Compound `C=C1C(=O)O[C@H]2CC(=C)[C@@H](O)CC/C(C)=C/[C@@H](O)[C@H]12` [TATRIDIN B] has an IC50 of 27 µM.

`C=C1C(=O)O[C@@H]2/C=C(/CO)CC[C@H](OCC)C3=C[C@@H](OC3=O)[C@@H]12` [CINERENIN] was tested, and the IC50 was 3.52 µM.

Work on `CC1=C2[C@H]3OC(=O)[C@@H](C)[C@@H]3CC[C@@]2(C)C=CC1=O` [SANTONIN] yielded an IC50 of over 568 µM.

`C=C(C(=O)OC)[C@@H]1CC[C@@]2(C)CCC[C@@](C)(O)[C@@H]2C1` [VACHANIC ACID METHYLESTER] gave an IC50 of 201 µM.

`C=C1C(=O)O[C@H]2[C@H]1[C@H](OC(=O)C1(C)OC1C)C[C@@]1(C)[C@H](O)C[C@H]3O[C@@]3(C)[C@H]21` (some centres undefined) gave an IC50 of 17.7 µM.

Work on `C=C1C(=O)O[C@H]2C[C@@H](C)[C@@H]3C[C@@H](O)[C@H](O)[C@@]3(C)[C@H](O)[C@H]12` [GEIGERININ] yielded an IC50 of 73.4 µM.

`C=C1C(=O)O[C@@H]2[C@H]1CC[C@H](C)[C@]1(CCC(=O)O1)[C@@]2(C)O` [PSILOSTACHYIN A] showed an IC50 of 44.1 µM.

Compound `C=C1C(=O)O[C@@H]2[C@H]1CC[C@H](C)[C@]1(O)C=CC(=O)[C@@]21C` [PARTHENIN] has an IC50 of 129 µM.

`C=C1C(=O)O[C@@H]2/C=C(\CO)CC/C=C(\C)C[C@H](OC(=O)C(=C)[C@H](O)CO)[C@@H]12` [CNICIN] was tested, and the IC50 was 3.52 µM.

Work on `C=C1C(=O)O[C@H]2[C@H]1[C@H](OC(=O)C1(C)OC1C)C[C@@]1(C)[C@H](O)CCC(=C)[C@H]21` (some centres undefined) yielded an IC50 of 10.1 µM.

With `C[C@@H]1C(=O)O[C@H]2[C@H]1CC[C@@]1(C)O[C@@H]1CC[C@@]1(C)O[C@H]21` the IC50 was over 413 µM.

With `C=C1C(=O)O[C@H]2[C@H]1[C@@H](OC(=O)/C(=C/CO)CO)C/C(C)=C/CC[C@@]1(C)O[C@H]21` [STIZOLICIN] the IC50 was 5.82 µM.

`C=C(C(=O)O)[C@@H]1CC[C@@]2(C)CCC[C@@](C)(O)[C@@H]2C1` [ILICIC ACID] showed an IC50 of over 614 µM.

`C=C1C(=O)O[C@@H]2[C@H]1[C@@H](OC(C)=O)C[C@H](C)[C@@H]1CCC(=O)[C@@]21C` [CONFERTIFLORIN] was tested, and the IC50 was 8.88 µM.

`C=C1C(=O)O[C@H]2[C@H]1[C@@H](OC(=O)[C@]1(C)CO1)CC(=C)[C@@H]1C[C@H](O)[C@]3(CO3)[C@H]21` [REPIN] was tested, and the IC50 was 9.24 µM.

`C=C1C(=O)O[C@@H]2C3=C(C)CC[C@@H](O)[C@]3(C)C[C@@H](OC(=O)C3(C)OC3C)[C@@H]12` (stereo partly drawn) [1BETA-HYDROXY-8BETA-EPOXYANGELOYLOXYARBUSCULIN B] showed an IC50 of 6.66 µM.

`C=C1C(=O)O[C@@H]2[C@H]3C(C)=CC[C@@H](O)[C@]3(C)CC[C@@H]12` [SANTAMARIN] showed an IC50 of 84.9 µM.

`C=C1C(=O)O[C@H]2[C@H]1[C@H](OC(=O)C(C)(O)C(C)O)C[C@@]1(C)[C@H](O)CCC(=C)[C@H]21` (some centres undefined) showed an IC50 of 9.52 µM.

Work on `C=C1CC[C@@H](O)[C@]2(C)CC[C@@H]3[C@H](OC(=O)[C@H]3C)[C@@H]12` yielded an IC50 of over 210 µM.

`C=C1C(=O)O[C@@H]2C[C@H](C)[C@@H]3[C@@H](O)CC(=O)[C@@]3(C)C[C@H]12` [BURRODIN] gave an IC50 of 251 µM.

`C=C1CC[C@@H](O)[C@]2(C)CC[C@H]3C(=C)C(=O)O[C@@H]3[C@@H]12` [REYNOSIN] was tested, and the IC50 was 271 µM.

With `C=C1C(=O)O[C@@H]2/C=C(/COC(C)=O)CC[C@H](OCC)C3=C[C@@H](OC3=O)[C@@H]12` [CINERENIN ACETATE] the IC50 was 2.04 µM.

Compound `C=C1C(=O)O[C@H]2[C@H]1[C@@H](O)CC(=C)[C@@H]1CC(=O)[C@@H](C)[C@H]21` [GROSSHEIMIN] has an IC50 of 22.2 µM.
